By pIC50 is commonly meant the IC50 on a negative log10 scale, so that one unit is a factor of ten.

In test [1] the test system is CCRF-CEM. As to the kind of experiment: Inhibitory activity against human T-lymphoblast CEM cell line using T cell proliferation assay. The format is functional, cell-based. The method, boiled down: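 Human T-lymphoblast CEM cells were grown in RPMI 1640 with 10% heat-inactivated FBS and penicillin/streptomycin, then seeded at 3000 cells/well in 0.5% DMSO. Compounds were tested in triplicate from a 10 uM final top concentration in 3-fold serial dilutions. Cells were kept 72 h in humidified 5% CO2.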

Test [2] concerns the target Inosine-5'-monophosphate dehydrogenase 2 (Homo sapiens, UniProt P12268). As to the kind of experiment: Inhibition of human Inosine-5'-monophosphate dehydrogenase 2.

pIC50: −log10 of the molar value.

For `COc1cc(Nc2nc(OCc3ccccc3)nc(-c3ccccc3)n2)ccc1-c1cnco1`, the pIC50 is below 6.00 in test [1] and 7.49 in test [2].

For `COc1cc(Nc2nc(-c3ccccc3)nc(N3CCC[C@@H]3CO)n2)ccc1-c1cnco1`, the figures for the pIC50 in test [1] and in test [2] were below 6.00 and 7.11, respectively.

On to `COc1cc(Nc2nc(NCCC(=O)O)nc(-c3ccccc3)n2)ccc1-c1cnco1`, for which the pIC50 was below 6.00 in test [1] and 6.89 in test [2].

Take `CNc1nc(Nc2ccc(-c3cnco3)c(OC)c2)nc(-c2cccc(C)c2)n1`: the results for the pIC50 in test [1] and in test [2] were below 6.00 and 6.89, respectively.

Take `CNc1nc(Nc2ccc(-c3cnco3)c(OC)c2)nc(N2CCOCC2)n1`: the figures for the pIC50 in test [1] and in test [2] were below 6.00 and 6.80, respectively.

Molecule `COc1cc(Nc2nc(N)n(-c3ccccc3)n2)ccc1-c1cnco1` gave a pIC50 in test [1] below 6.00.

Turning to `COc1cc(Nc2nc(NCc3ccccc3)nc(-c3ccccc3)n2)ccc1-c1cnco1`, the pIC50 in test [1] is below 6.00; in test [2], 6.39.

As to `CNc1nc(Nc2ccc(-c3cnco3)c(OC)c2)nc(N2CCC[C@H]2CO)n1`, the results for the pIC50 in test [1] and in test [2] were below 6.00 and 6.89, respectively.

Take `CNc1nc(Nc2ccc(-c3cnco3)c(OC)c2)nc(N2CCC[C@H]2COC)n1`: the pIC50 was below 6.00 in test [1] and 6.41 in test [2].

Take `COc1cc(Nc2nc(O)nc(-c3ccccc3)n2)ccc1-c1cnco1`: the pIC50 in test [1] is 5.23; in test [2], 7.74.

Take `COc1cc(Nc2nc(-c3ccccc3)nc(N3CCOCC3)n2)ccc1-c1cnco1`: the pIC50 in test [1] is below 6.00; in test [2] it was 6.72.

With `CNc1nc(Nc2ccc(-c3cnco3)c(OC)c2)nc(-c2ccccc2)n1`, the pIC50 in test [1] is below 6.00; in test [2] it was 7.12.

`COc1cc(Nc2nc(NCCc3cccnc3)nc(-c3ccccc3)n2)ccc1-c1cnco1`: the pIC50 in test [1] is 5.62; in test [2], 7.24.

With `COc1cc(Nc2nc(-c3ccccc3)nc(N3CCN(C=O)CC3)n2)ccc1-c1cnco1`, the pIC50 in test [1] was below 6.00; in test [2] it was 6.80.

With `CNc1nc(Nc2ccc(-c3cnco3)c(OC)c2)nc(-c2ccccc2C)n1`, the pIC50 is below 6.00 in test [1] and 6.51 in test [2].

As to `CNc1nc(Nc2ccc(-c3cnco3)c(OC)c2)nc(N2CCC[C@@H]2CO)n1`, the figures for the pIC50 in test [1] and in test [2] were below 6.00 and 6.14, respectively.

`COc1cc(Nc2nc(NCCCC(=O)O)nc(-c3ccccc3)n2)ccc1-c1cnco1`: the pIC50 in test [1] was below 6.00; in test [2], 7.11.

For the molecule `COc1cc(Nc2nc(N)nc(-c3ccccc3)n2)ccc1-c1cnco1`, the figures for the pIC50 in test [1] and in test [2] were below 6.00 and 7.27, respectively.

Turning to `CNc1nc(Nc2ccc(-c3cnco3)c(OC)c2)nc(-c2ccco2)n1`, the values for the pIC50 in test [1] and in test [2] were below 6.00 and 7.24, respectively.

`CNc1nc(NC)nc(Nc2ccc(-c3cnco3)c(OC)c2)n1`: the pIC50 is below 6.00 in test [1] and 6.21 in test [2].

Consider `COc1cc(Nc2nc(NCCc3ccccc3)nc(-c3ccccc3)n2)ccc1-c1cnco1`, for which the pIC50 in test [1] and in test [2] was below 6.00 in each case.

`CNc1nc(Nc2ccc(-c3cnco3)c(OC)c2)nc(-c2ccc(C)cc2)n1`: the pIC50 is below 6.00 in test [1] and 6.77 in test [2].

As to `COc1cc(Nc2nc(-c3ccccc3)nc(N3CCC[C@H]3CO)n2)ccc1-c1cnco1`, the pIC50 in test [1] is below 6.00; in test [2], 7.14.

`COC[C@@H]1CCCN1c1nc(Nc2ccc(-c3cnco3)c(OC)c2)nc(-c2ccccc2)n1`: the negative-log IC50 (pIC50) in test [1] was below 6.00; in test [2] it was 6.54.

`COc1cc(Nc2nc(NCC(=O)O)nc(-c3ccccc3)n2)ccc1-c1cnco1`: the pIC50 is below 6.00 in test [1] and 6.60 in test [2].

For the molecule `COc1cc(Nc2nc(-c3ccccc3)nc(N(C)C)n2)ccc1-c1cnco1`, the pIC50 in test [1] was below 6.00; in test [2], 6.57.

With `COc1nc(Nc2ccc(-c3cnco3)c(OC)c2)nc(-c2ccccc2)n1`, the negative-log IC50 (pIC50) is below 6.00 in test [1] and 7.39 in test [2].

`COc1cc(Nc2nc(-c3ccccc3)nc(N3CCN(C)CC3)n2)ccc1-c1cnco1`: the pIC50 in test [1] is below 6.00; in test [2] it was 6.48.

Consider `COc1cc(Nc2nncc(-c3ccccc3)n2)ccc1-c1cnco1`, for which the pIC50 was 5.46 in test [1] and 7.35 in test [2].

The molecule `COc1c(C)c2c(c(O)c1C/C=C(\C)CCC(=O)O)C(=O)OC2` [MYCOPHENOLIC ACID] had a pIC50 in test [1] of 6.41.

The record behind these values is ChEMBL document CHEMBL1134859, “Rapid synthesis of triazine inhibitors of inosine monophosphate dehydrogenase” (Bioorg Med Chem Lett, 2002).
